Several values for one entry are separate records, joined by “and”; a condition that tells them apart may be missing. Identical values can stand only once.
Test system: HEK-293T
Assay: Multiplex assay against HEK293T
Assay type: toxicity, cell-based
Conditions: human
How it was run: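 Four dyes were applied at seeding to live cells: Hoechst33342, BioTracker Green Microtubule Cytoskeleton Dye, MitoTracker Red and Annexin V Alexa Fluor 680. Imaging after compound addition used a CQ1 microscope at 37°C and 5% CO2. CellPathfinder machine-learning gating then sorted cells into Hoechst high-intensity objects or normal cells, normal cells into healthy, pyknosed or fragmented nuclei, and pyknosed cells into mitotic or apoptotic, with tubulin, mitochondrial-mass and membrane-permeability phenotypes given as per cents of healthy-nucleus cells.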

[1] = 12 h, 1 µM, compound concentration 1 uM
[2] = 12 h, 10 µM, compound concentration 10 uM
[3] = 24 h, 1 µM, compound concentration 1 uM
[4] = 24 h, 10 µM, compound concentration 10 uM
[5] = 48 h, 1 µM, compound concentration 1 uM
[6] = 48 h, 10 µM, compound concentration 10 uM

COc1ccc2nc3ccc(OC)cc3c(SCCCN)c2c1.Cl
Population Apoptotic (%) [1]: 9.64% and 17.91%
Population Fragmented Nuclei (%) [1]: 1.39% and 4.49%
Population Hoechst High Intensity Objects (%) [1]: 0.55% and 0%
Population Membrane Permeable-Phenotype (%) [1]: 1.06% and 0%
Population Mitotic Cells (%) [1]: 90.36% and 82.09%
Population Normal (%) [1]: 99.45% and 100%
Population Pyknosed Nuclei (%) [1]: 46.24% and 85.9%
Population Tubulin-Different-Phenotype (%) [1]: 5.85% and 13.33%
Total Cell Count [1]: 361 and 156
Population Apoptotic (%) [2]: 19.66% and 51.55%
Population Fragmented Nuclei (%) [2]: 81.39% and 89.94%
Population Healthy Nuclei (%) [2]: 8.58% and 2.44%
Population Hoechst High Intensity Objects (%) [2]: 3.16% and 0.62%
Population Membrane Permeable-Phenotype (%) [2]: 0% and 3.23%
Population Mitochondria Different-Phenotype (%) [2]: 15% and 9.68%
Population Mitotic Cells (%) [2]: 80.34% and 48.45%
Population Normal (%) [2]: 96.84% and 99.38%
Population Pyknosed Nuclei (%) [2]: 10.03% and 7.63%
Population Tubulin-Different-Phenotype (%) [2]: 31% and 48.39%
Total Cell Count [2]: 1204 and 1280
Population Apoptotic (%) [3]: 11.89% and 22.43%
Population Fragmented Nuclei (%) [3]: 1.64% and 2.45%
Population Healthy Nuclei (%) [3]: 72.36% and 31.9%
Population Hoechst High Intensity Objects (%) [3]: 0% and 0.61%
Population Membrane Permeable-Phenotype (%) [3]: 1.51% and 3.85%
Population Mitochondria Different-Phenotype (%) [3]: 22.86% and 15.38%
Population Mitotic Cells (%) [3]: 88.11% and 77.57%
Population Normal (%) [3]: 100% and 99.39%
Population Pyknosed Nuclei (%) [3]: 26% and 65.64%
Population Tubulin-Different-Phenotype (%) [3]: 16.33% and 11.54%
Population Apoptotic (%) [4]: 66.98% and 59.74%
Population Fragmented Nuclei (%) [4]: 80.88% and 91.28%
Population Healthy Nuclei (%) [4]: 10.6% and 3.22%
Population Hoechst High Intensity Objects (%) [4]: 1.74% and 0.85%
Population Membrane Permeable-Phenotype (%) [4]: 2.27% and 2.22%
Population Mitochondria Different-Phenotype (%) [4]: 31.06% and 15.56%
Population Mitotic Cells (%) [4]: 33.02% and 40.26%
Population Normal (%) [4]: 98.26% and 99.15%
Population Pyknosed Nuclei (%) [4]: 8.51% and 5.5%
Population Tubulin-Different-Phenotype (%) [4]: 37.88% and 35.56%
Total Cell Count [4]: 1267 and 1411
Population Fragmented Nuclei (%) [5]: 3.15% and 5.62%
Population Healthy Nuclei (%) [5]: 85.43% and 51.69%
Population Hoechst High Intensity Objects (%) [5]: 0.08% and 0.56%
Population Membrane Permeable-Phenotype (%) [5]: 4.52% and 2.17%
Population Mitochondria Different-Phenotype (%) [5]: 15.94% and 31.52%
Population Mitotic Cells (%) [5]: 95.17% and 75%
Population Normal (%) [5]: 99.92% and 99.44%
Population Apoptotic (%) [6]: 52.58% and 29.51%
Population Fragmented Nuclei (%) [6]: 73.59% and 92.69%
Population Hoechst High Intensity Objects (%) [6]: 4.79% and 2.09%
Population Membrane Permeable-Phenotype (%) [6]: 4.62% and 6.67%
Population Mitochondria Different-Phenotype (%) [6]: 54.23% and 53.33%
Population Mitotic Cells (%) [6]: 47.42% and 70.49%
Population Normal (%) [6]: 95.21% and 97.91%
Population Pyknosed Nuclei (%) [6]: 7.17% and 4.2%
Total Cell Count [6]: 1420 and 1482

COc1ccc2c(c1)C(C(=O)N(Cc1ccc(N(C)C)cc1)c1ccc(C(C)C)cc1)CCC2.Cl (stereo not drawn)
Population Apoptotic (%) [1]: 30% and 43%
Population Fragmented Nuclei (%) [1]: 6% and 5%
Population Healthy Nuclei (%) [1]: 80% and 79%
Population Hoechst High Intensity Objects (%) [1]: 7% and 4%
Population Membrane Permeable-Phenotype (%) [1]: 0%
Population Mitochondria Different-Phenotype (%) [1]: 39% and 61%
Population Mitotic Cells (%) [1]: 70% and 56%
Population Normal (%) [1]: 92% and 95%
Population Pyknosed Nuclei (%) [1]: 13% and 14%
Population Tubulin-Different-Phenotype (%) [1]: 27% and 23%
Total Cell Count [1]: 413 and 330
Population Apoptotic (%) [2]: 60% and 63%
Population Fragmented Nuclei (%) [2]: 9% and 4%
Population Healthy Nuclei (%) [2]: 78% and 77%
Population Hoechst High Intensity Objects (%) [2]: 10% and 6%
Population Membrane Permeable-Phenotype (%) [2]: 0%
Population Mitochondria Different-Phenotype (%) [2]: 60% and 75%
Population Mitotic Cells (%) [2]: 39% and 36%
Population Normal (%) [2]: 89% and 93%
Population Pyknosed Nuclei (%) [2]: 11% and 17%
Population Tubulin-Different-Phenotype (%) [2]: 64% and 57%
Total Cell Count [2]: 383 and 361
Population Apoptotic (%) [3]: 31% and 60%
Population Fragmented Nuclei (%) [3]: 9% and 7%
Population Healthy Nuclei (%) [3]: 81% and 79%
Population Hoechst High Intensity Objects (%) [3]: 3% and 6%
Population Membrane Permeable-Phenotype (%) [3]: 0%
Population Mitochondria Different-Phenotype (%) [3]: 20% and 33%
Population Mitotic Cells (%) [3]: 68% and 40%
Population Normal (%) [3]: 96% and 93%
Population Pyknosed Nuclei (%) [3]: 8% and 13%
Population Tubulin-Different-Phenotype (%) [3]: 13% and 11%
Total Cell Count [3]: 567 and 399
Population Apoptotic (%) [4]: 35% and 45%
Population Fragmented Nuclei (%) [4]: 9% and 7%
Population Healthy Nuclei (%) [4]: 73% and 76%
Population Hoechst High Intensity Objects (%) [4]: 10% and 6%
Population Membrane Permeable-Phenotype (%) [4]: 1% and 0%
Population Mitochondria Different-Phenotype (%) [4]: 51% and 60%
Population Mitotic Cells (%) [4]: 64% and 55%
Population Normal (%) [4]: 89% and 93%
Population Pyknosed Nuclei (%) [4]: 17% and 16%
Population Tubulin-Different-Phenotype (%) [4]: 70% and 60%
Total Cell Count [4]: 409 and 389
Population Apoptotic (%) [5]: 20% and 46%
Population Fragmented Nuclei (%) [5]: 12%
Population Healthy Nuclei (%) [5]: 80% and 81%
Population Hoechst High Intensity Objects (%) [5]: 1% and 4%
Population Membrane Permeable-Phenotype (%) [5]: 1% and 0%
Population Mitochondria Different-Phenotype (%) [5]: 10% and 17%
Population Mitotic Cells (%) [5]: 79% and 53%
Population Normal (%) [5]: 98% and 95%
Population Pyknosed Nuclei (%) [5]: 6%
Population Tubulin-Different-Phenotype (%) [5]: 10% and 15%
Total Cell Count [5]: 968 and 631
Population Apoptotic (%) [6]: 59% and 36%
Population Fragmented Nuclei (%) [6]: 15% and 11%
Population Healthy Nuclei (%) [6]: 75% and 79%
Population Hoechst High Intensity Objects (%) [6]: 9% and 3%
Population Membrane Permeable-Phenotype (%) [6]: 6% and 2%
Population Mitochondria Different-Phenotype (%) [6]: 25% and 24%
Population Mitotic Cells (%) [6]: 40% and 63%
Population Normal (%) [6]: 90% and 96%
Population Pyknosed Nuclei (%) [6]: 9% and 8%
Population Tubulin-Different-Phenotype (%) [6]: 53% and 50%
Total Cell Count [6]: 558 and 482

From ChEMBL document CHEMBL5724801, “EUbOPEN Chemogenomics Library - Multiplex” (2024)
